This note sets out measurements from ChEMBL document CHEMBL1157724 (Bioorg Med Chem, 2010).

The structures appear in SMILES notation. Active and inactive are the calls of the source. The calls are words filed in the database; no cut-off is given here.

As usually defined, the inhibition is the change of the read-out against control, counted positive when it falls. As usually defined, the IC50 is the concentration that gives 50% inhibition. The low end stands for greater potency in that assay, the high end for weaker potency in that assay.

Assay [1] has as its target T1, DNA topoisomerase 2-alpha (Homo sapiens, UniProt P11388). Briefly: Inhibition of DNA topoisomerase 2alpha-mediated pBR322 DNA cleavage at 50 uM by SDS-PAGE. The gist of the method:
(§1)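 Topoisomerase IIα (150 ng) with 80 ng pBR322 and 0.5 mM ATP in pH 8.0 Tris/KCl/NaCl/MgCl2/glycerol buffer. Drug added last from DMSO. Incubated 10 min at 37°C, quenched with SDS/EDTA, then proteinase K 30 min at 55°C. Linear DNA resolved on a 1.2% agarose ethidium bromide gel against a HindIII-linearised pBR322 marker.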

The target in assay [2] is T1, DNA topoisomerase 2-alpha. Briefly: Inhibition of DNA topoisomerase 2alpha in human K562 cells assessed as protein-DNA covalent complex formation under UV irradiation by scintillation counting. It is filed as cell-based. An outline of the steps:
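Radiolabelled K562 cells (1.5×10^6/ml, pH 7.4 buffer) given compound (2.5–20 μM), then irradiated or not at 365 nm for 5 min from 16 mm. Incubated 60 min at 37°C in the dark. SDS/KCl-precipitated protein-DNA complexes measured by scintillation, with 3H normalised to 14C. Nine experiments on different days. Paired t-tests of UV versus no UV at each concentration.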

Assay [3] deals with T1, DNA topoisomerase 2-alpha. Put plainly: Inhibition of DNA topoisomerase 2alpha in human K562 cells assessed as protein-DNA covalent complex formation at 80 uM by scintillation counting. It is filed as cell-based. An outline of the steps: (§2)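 K562 or K/VP.5 cells prelabelled 24 h with [3H]thymidine and [14C]leucine. Cells held at 1.5×10^6/ml in HEPES-buffered saline-glucose pH 7.4 and exposed to compound for 60 min at 37°C in the dark. Protein-DNA complexes precipitated with SDS/KCl after lysis and DNA shearing, and counted by scintillation. 3H normalised to 14C protein.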

Assay [4] concerns the target T1, DNA topoisomerase 2-alpha. Put plainly: Inhibition of DNA topoisomerase 2alpha in human K-VP.5 cells assessed as decrease in protein-DNA covalent complex formation at 80 uM by scintillation counting. The class given is cell-based. An outline of the steps: as §2
Assay [5] concerns the target T1, DNA topoisomerase 2-alpha. Put plainly: Inhibition of DNA topoisomerase 2alpha-mediated pBR322 DNA cleavage at 20 uM by SDS-PAGE.
For assay [6], the target named is T1, DNA topoisomerase 2-alpha. Briefly: Inhibition of DNA topoisomerase 2alpha-mediated pBR322 DNA cleavage at 100 uM by SDS-PAGE. An outline of the steps: as §1
In assay [7] the target is T1, DNA topoisomerase 2-alpha. Put plainly: Ratio of etoposide IC50 to IC50 for drug against human DNA topoisomerase 2alpha-mediated decatenation of kinetoplast plasmid DNA by fluorescent plate reader.
Assay [8] has as its target T1, DNA topoisomerase 2-alpha. Conditions: K562, 25 uM.
The test system of assay [9] is K562. Put plainly: Cytotoxicity against human K562 cells after 72 hrs by MTS assay. The class given is functional, cell-based. Particulars: K562, 72 h. An outline of the steps:
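K562 cells in αMEM with 10% fetal calf serum, 37°C, 5% CO2. Exponentially growing cells seeded at 6000/well. Compound added from DMSO stock (final DMSO 0.5% v/v), continuous exposure for 72 h. MTS added for a further 3 h and absorbance read. Three replicates per concentration. IC50 from a four-parameter logistic fit.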
Background: Formazan colour is commonly taken as a measure of viable cells.

Assay [10] has as its target T1, DNA topoisomerase 2-alpha. Particulars: 50 uM.
Assay [11] deals with T1, DNA topoisomerase 2-alpha. Conditions: K562, 50 uM.

T1 sequence (P11388 whole entry): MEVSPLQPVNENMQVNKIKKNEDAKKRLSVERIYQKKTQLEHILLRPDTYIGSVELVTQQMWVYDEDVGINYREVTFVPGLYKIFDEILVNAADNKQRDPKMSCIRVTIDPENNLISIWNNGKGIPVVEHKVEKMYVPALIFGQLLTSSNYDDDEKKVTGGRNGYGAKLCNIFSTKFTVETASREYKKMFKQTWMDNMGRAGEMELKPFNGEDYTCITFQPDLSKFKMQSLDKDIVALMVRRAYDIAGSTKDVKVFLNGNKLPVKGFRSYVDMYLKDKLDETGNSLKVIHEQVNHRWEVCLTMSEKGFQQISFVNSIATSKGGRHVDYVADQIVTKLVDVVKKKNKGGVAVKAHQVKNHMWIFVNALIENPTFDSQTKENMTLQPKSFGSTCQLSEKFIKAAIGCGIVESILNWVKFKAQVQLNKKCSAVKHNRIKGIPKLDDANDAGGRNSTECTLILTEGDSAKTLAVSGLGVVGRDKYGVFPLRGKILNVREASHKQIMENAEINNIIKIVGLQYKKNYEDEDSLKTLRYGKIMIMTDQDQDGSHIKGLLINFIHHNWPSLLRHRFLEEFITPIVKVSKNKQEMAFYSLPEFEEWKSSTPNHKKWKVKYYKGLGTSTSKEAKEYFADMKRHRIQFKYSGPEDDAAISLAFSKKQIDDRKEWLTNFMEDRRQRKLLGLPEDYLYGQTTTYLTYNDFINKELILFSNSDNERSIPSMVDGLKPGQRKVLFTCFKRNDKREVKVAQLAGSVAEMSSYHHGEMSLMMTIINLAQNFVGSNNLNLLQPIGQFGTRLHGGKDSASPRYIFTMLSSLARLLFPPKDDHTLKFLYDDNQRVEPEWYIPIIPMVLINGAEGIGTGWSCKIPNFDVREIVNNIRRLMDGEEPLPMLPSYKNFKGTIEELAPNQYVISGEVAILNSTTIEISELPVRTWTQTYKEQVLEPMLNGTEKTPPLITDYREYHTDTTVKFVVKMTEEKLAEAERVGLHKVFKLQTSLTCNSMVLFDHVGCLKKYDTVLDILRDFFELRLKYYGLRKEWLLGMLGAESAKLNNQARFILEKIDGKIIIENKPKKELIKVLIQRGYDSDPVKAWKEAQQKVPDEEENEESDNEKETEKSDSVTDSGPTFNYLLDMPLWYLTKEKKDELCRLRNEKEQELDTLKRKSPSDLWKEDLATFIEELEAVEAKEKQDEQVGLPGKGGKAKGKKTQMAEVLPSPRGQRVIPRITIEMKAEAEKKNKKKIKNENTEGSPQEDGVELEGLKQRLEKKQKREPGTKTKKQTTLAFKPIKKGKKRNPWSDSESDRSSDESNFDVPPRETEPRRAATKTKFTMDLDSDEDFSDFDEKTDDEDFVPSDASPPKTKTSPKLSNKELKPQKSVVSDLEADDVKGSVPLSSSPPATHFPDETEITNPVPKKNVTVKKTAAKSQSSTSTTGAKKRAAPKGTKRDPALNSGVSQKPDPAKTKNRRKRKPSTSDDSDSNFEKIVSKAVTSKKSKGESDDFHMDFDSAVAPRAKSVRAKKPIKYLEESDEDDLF

In turn, `CC[C@@]1(O)C(=O)OCc2c1cc1n(c2=O)Cc2cc3ccccc3nc2-1` registered an inhibition in assay [1] of 40%.

On to `COc1cc([C@@H]2c3cc4c(cc3[C@@H](NC(=O)c3ccc(C5(C(F)(F)F)N=N5)cc3)[C@H]3COC(=O)[C@H]23)OCO4)cc(OC)c1O` [DIAZIRINE], for which the inhibition result in assay [2] is “Dose-dependent effect”. Besides, the inhibition entry in [3], in [4], in [6] and in assay [1] was “Active” throughout. Besides, in assay [5], the inhibition entry is “inactive”. In addition, the Ratio IC50 in assay [7] came out at 2.

Regarding `COc1cc([C@@H]2c3cc4c(cc3[C@@H](O[C@@H]3O[C@@H]5CO[C@@H](C)O[C@H]5[C@H](O)[C@H]3O)[C@H]3COC(=O)[C@H]23)OCO4)cc(OC)c1O` [ETOPOSIDE], the inhibition entry in assay [8] and in assay [5] was “inactive” in each case. The IC50 in assay [9] turned out to be 420 nM. Also, the inhibition result in assay [6], in [10] and in [11] was “Active” in each case.
